# Data published in ChEMBL document CHEMBL1130878 (Bioorg Med Chem Lett, 1998).
# What was measured:
# [1] = Compound was evaluated for clearance after treatment with iv dose of 1 mgkg to female cynomolgus monkey; format: ADME, organism-based; parameters: dose 1 mgkg, route intravenous; settings: cercopithecidae, in vivo, 1 mg/kg
# Summary of the method: (§1)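 A female cynomolgus monkey (n = 1) received a single dose of either 1 mg/kg iv or 2 mg/kg orally. Plasma concentration-time data gave Cmax, tmax, AUC, clearance and Vss. Half-life was calculated over 1-8 h post administration.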
# Rattus norvegicus [2] = test: Compound was evaluated for AUC after treatment with oral dose of 2 mgkg to female wistar rats; format: ADME, organism-based; parameters: dose 2 mgkg, route oral; settings: in vivo, 2 mg/kg
# Summary of the method: (§2)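 Male and female Wistar rats, n = 3 per group, received a single dose of either 1 mg/kg iv or 2 mg/kg orally. Plasma levels were followed after dosing. Half-life was taken over the interval 1-8 h post administration. Oral bioavailability was derived against the iv data.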
# Rattus norvegicus [3] = test: Effect of compound on motor activity of spontaneously hypertensive rats after single oral administration of 0.1 mg/Kg dose; format: functional
# Summary of the method: (§3)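 Conscious spontaneously hypertensive rats were given a single oral dose at 12:00, with 5% arabic gum as the control vehicle. Heart rate and motor activity were monitored by telemetry. Change from a 3 h predrug period (9:00-12:00) was expressed as AUC0-12h (12:00-24:00). n = 6-13 per group, mean ± SEM, ANOVA with Dunnett's test vs control.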
# Rattus norvegicus [4] = test: Effect of compound on heart rate activity of spontaneously hypertensive rats after single oral administration of 10 mg/Kg dose; format: functional; summary of the method: as §3
# Rattus norvegicus [5] = test: Compound was evaluated for AUC after treatment with iv dose of 1 mgkg to female wistar rats; format: ADME, organism-based; parameters: dose 1 mgkg, route intravenous; settings: in vivo, 1 mg/kg; summary of the method: as §2
# Endothelin-1 receptor = target: T1, Endothelin-1 receptor (Rattus norvegicus, UniProt P26684); test: In vitro ability to inhibit specific [125I]ET1 binding to rat aorta membranes Endothelin A receptor; format: tissue-based
# T1 sequence (P26684 whole entry): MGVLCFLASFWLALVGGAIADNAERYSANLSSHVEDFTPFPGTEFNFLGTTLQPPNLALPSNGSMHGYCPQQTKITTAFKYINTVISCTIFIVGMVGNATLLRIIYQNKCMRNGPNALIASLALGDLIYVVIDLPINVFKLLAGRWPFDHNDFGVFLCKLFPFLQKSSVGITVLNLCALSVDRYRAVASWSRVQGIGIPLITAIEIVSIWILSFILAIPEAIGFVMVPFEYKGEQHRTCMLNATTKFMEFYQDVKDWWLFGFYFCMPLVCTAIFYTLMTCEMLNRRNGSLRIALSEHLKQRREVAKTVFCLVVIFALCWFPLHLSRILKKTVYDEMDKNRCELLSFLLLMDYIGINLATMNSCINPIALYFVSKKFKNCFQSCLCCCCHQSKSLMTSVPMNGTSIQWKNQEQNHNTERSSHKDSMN
# [6] = Compound was evaluated for maximum concentration after treatment with oral dose of 2 mgkg to female wistar rats; format: ADME, organism-based; parameters: dose 2 mgkg, route oral; settings: rat, in vivo, 2 mg/kg; summary of the method: as §2
# Rattus norvegicus [7] = test: ET-1 induced increase in mean arterial pressure following 0.3 mg/kg oral administration of compound; format: functional, Artery
# [8] = Compound was evaluated for maximum time to reach Cmax after treatment with oral dose of 2 mgkg to female wistar rats; format: ADME, organism-based; parameters: dose 2 mgkg, route oral; settings: rat, in vivo, 2 mg/kg; summary of the method: as §2
# Rattus norvegicus [9] = test: Effect of compound on heart rate activity of spontaneously hypertensive rats after single oral administration of 0.03 mg/Kg dose; format: functional; summary of the method: as §3
# Rattus norvegicus [10] = test: Effect of compound on motor activity of spontaneously hypertensive rats after single oral administration of 1 mg/Kg dose; format: functional; summary of the method: as §3
# Rattus norvegicus [11] = test: ET-1 induced increase in mean arterial pressure following 0.1 mg/kg oral administration of compound; format: functional, Artery
# [12] = Compound was evaluated for maximum time to reach Cmax after treatment with oral dose of 2 mgkg to male wistar rats; format: ADME, organism-based; parameters: dose 2 mgkg, route oral; settings: rat, in vivo, 2 mg/kg; summary of the method: as §2
# Rattus norvegicus [13] = test: Effect of compound on heart rate activity of spontaneously hypertensive rats after single oral administration of 0.1 mg/Kg dose; format: functional; summary of the method: as §3
# [14] = Compound was evaluated for clearance after treatment with iv dose of 1 mgkg to male wistar rats; format: ADME, organism-based; parameters: dose 1 mgkg, route intravenous; settings: rat, in vivo, 1 mg/kg; summary of the method: as §2
# Rattus norvegicus [15] = test: Effect of compound on motor activity of spontaneously hypertensive rats after single oral administration of 10 mg/Kg dose; format: functional; summary of the method: as §3
# Rattus norvegicus [16] = test: Effect of compound on heart rate activity of spontaneously hypertensive rats after single oral administration of 0.3 mg/Kg dose; format: functional; summary of the method: as §3
# Rattus norvegicus [17] = test: Effect of compound on motor activity of spontaneously hypertensive rats after single oral administration of 0.03 mg/Kg dose; format: functional; summary of the method: as §3
# [18] = Compound was evaluated for half-life after treatment with iv dose of 1 mgkg to female cynomolgus monkey; format: ADME, organism-based; parameters: dose 1 mgkg, route intravenous; settings: cercopithecidae, in vivo, 1 mg/kg; summary of the method: as §1
# [19] = target: T2, Endothelin receptor type B (Sus scrofa, UniProt P35463); test: In vitro ability to inhibit specific [125I]ET1 binding to porcine kidney (inner medulla) membranes Endothelin B receptor
# T2 sequence (P35463 whole entry): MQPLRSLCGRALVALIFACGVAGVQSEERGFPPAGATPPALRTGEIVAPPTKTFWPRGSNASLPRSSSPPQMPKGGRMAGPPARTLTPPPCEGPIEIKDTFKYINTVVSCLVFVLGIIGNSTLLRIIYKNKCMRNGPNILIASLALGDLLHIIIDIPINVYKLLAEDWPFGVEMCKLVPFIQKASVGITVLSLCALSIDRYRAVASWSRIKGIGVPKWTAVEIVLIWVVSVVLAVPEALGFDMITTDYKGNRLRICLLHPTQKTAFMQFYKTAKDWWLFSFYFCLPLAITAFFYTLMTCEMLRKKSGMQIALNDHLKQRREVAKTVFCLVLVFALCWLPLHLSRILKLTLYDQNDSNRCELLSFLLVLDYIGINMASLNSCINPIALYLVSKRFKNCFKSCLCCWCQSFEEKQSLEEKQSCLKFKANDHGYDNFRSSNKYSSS
# [20] = Compound was evaluated for AUC after treatment with iv dose of 1 mgkg to female cynomolgus monkey; format: ADME, organism-based; parameters: dose 1 mgkg, route intravenous; settings: cercopithecidae, in vivo, 1 mg/kg; summary of the method: as §1
# Rattus norvegicus [21] = test: Effect of compound on motor activity of spontaneously hypertensive rats after single oral administration of 0.3 mg/Kg dose; format: functional; summary of the method: as §3
# [22] = Compound was evaluated for volume of distribution (steady state) after treatment with iv dose of 1 mgkg to female cynomolgus monkey; format: ADME, organism-based; parameters: dose 1 mgkg, route intravenous; settings: cercopithecidae, in vivo, 1 mg/kg, read-out: Vss; summary of the method: as §1
# Rattus norvegicus [23] = test: ET-1 induced increase in mean arterial pressure following 3 mg/kg oral administration of compound; format: functional, Artery
# Rattus norvegicus [24] = test: Effect of compound on heart rate activity of spontaneously hypertensive rats after single oral administration of 3 mg/Kg dose; format: functional; summary of the method: as §3
# [25] = Compound was evaluated for maximum time to reach Cmax after treatment with oral dose of 2 mgkg to female cynomolgus monkey; format: ADME, organism-based; parameters: dose 2 mgkg, route oral; settings: cercopithecidae, in vivo, 2 mg/kg; summary of the method: as §1
# [26] = Compound was evaluated for half life after treatment with iv dose of 1 mgkg to female wistar rats; format: ADME, organism-based; parameters: dose 1 mgkg, route intravenous; settings: rat, in vivo, 1 mg/kg; summary of the method: as §2
# Oryctolagus cuniculus = species on record: Oryctolagus cuniculus; test: Compound was evaluated for the functional assay performed by obtaining sarafotoxin 6c concentration-response curves [pA2(ETB)] in isolated rabbit jugularis vein
# Rattus norvegicus [27] = test: ET-1 induced increase in mean arterial pressure following 1 mg/kg oral administration of compound; format: functional, Artery
# [28] = Compound was evaluated for volume of distribution (steady state) after treatment with iv dose of 1 mgkg to male wistar rats; format: ADME, organism-based; parameters: dose 1 mgkg, route intravenous; settings: rat, in vivo, 1 mg/kg, read-out: Vss; summary of the method: as §2
# [29] = Compound was evaluated for AUC after treatment with oral dose of 2 mgkg to female cynomolgus monkey; format: ADME; settings: cercopithecidae, in vivo; summary of the method: as §1
# [30] = Compound was evaluated for maximum concentration after treatment with oral dose of 2 mgkg to male wistar rats; format: ADME, organism-based; parameters: dose 2 mgkg, route oral; settings: rat, in vivo, 2 mg/kg; summary of the method: as §2
# Rattus norvegicus [31] = test: Compound was evaluated for AUC after treatment with oral dose of 2 mgkg to male wistar rats; format: ADME, organism-based; parameters: dose 2 mgkg, route oral; settings: in vivo, 2 mg/kg; summary of the method: as §2
# [32] = Compound was evaluated for half life after treatment with iv dose of 1 mgkg to male wistar rats; format: ADME, organism-based; parameters: dose 1 mgkg, route intravenous; settings: rat, in vivo, 1 mg/kg; summary of the method: as §2
# Rattus norvegicus [33] = test: Effect of compound on motor activity of spontaneously hypertensive rats after single oral administration of 3 mg/Kg dose; format: functional; summary of the method: as §3
# [34] = Compound was evaluated for clearance after treatment with iv dose of 1 mgkg to female wistar rats; format: ADME, organism-based; parameters: dose 1 mgkg, route intravenous; settings: rat, in vivo, 1 mg/kg; summary of the method: as §2
# Rattus norvegicus [35] = test: Effect of compound on motor activity of spontaneously hypertensive rats after single oral administration of 30 mg/Kg dose; format: functional; summary of the method: as §3
# [36] = Compound was evaluated for maximum concentration after treatment with oral dose of 2 mgkg to female cynomolgus monkey; format: ADME, organism-based; parameters: dose 2 mgkg, route oral; settings: cercopithecidae, in vivo, 2 mg/kg; summary of the method: as §1
# Rattus norvegicus [37] = test: Compound was evaluated for AUC after treatment with iv dose of 1 mgkg to male wistar rats; format: ADME, organism-based; parameters: dose 1 mgkg, route intravenous; settings: in vivo, 1 mg/kg; summary of the method: as §2
# Rattus norvegicus [38] = test: Effect of compound on heart rate activity of spontaneously hypertensive rats after single oral administration of 30 mg/Kg dose; format: functional; summary of the method: as §3
# Rattus norvegicus [39] = test: Effect of compound on heart rate activity of spontaneously hypertensive rats after single oral administration of 1 mg/Kg dose; format: functional; summary of the method: as §3
# Rattus norvegicus [40] = species on record: Rattus norvegicus; test: Compound was evaluated for the functional assay performed by obtaining ET-1 concentration-response curves [pA2(ETA)] in isolated rat aortic rings; settings: Aorta, read-out: pA2 (converted)
# Summary of the method: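 Functional ETA assay: ET-1 concentration-response curves in isolated rat aortic rings with the endothelium removed. Antagonism is expressed as pA2.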
# [41] = Compound was evaluated for volume of distribution (steady state) after treatment with iv dose of 1 mgkg to female wistar rats; format: ADME, organism-based; parameters: dose 1 mgkg, route intravenous; settings: rat, in vivo, 1 mg/kg, read-out: Vss; summary of the method: as §2
structure (smiles),measurement,setting,value
COc1ccc(C(=O)/C(Cc2cc(OC)c(OC)c(OC)c2)=C(\C(=O)[O-])c2ccc3nsnc3c2)cc1F.[Na+],clearance,[1],5 mL/min/kg
same,AUC,Rattus norvegicus [2],21300 ng·h/mL
same,AUC0-12h ΔMA,Rattus norvegicus [3],-72 units·h
same,AUC0-12h ΔHR,Rattus norvegicus [4],-349 min-1·h
same,AUC,Rattus norvegicus [5],15400 ng·h/mL
same,IC50,Endothelin-1 receptor,0.032 nM
same,Cmax,[6],3160 ng/mL
same,Mean arterial blood pressure,Rattus norvegicus [7],24 mmHg
same,Tmax,[8],30 min
same,AUC0-12h ΔHR,Rattus norvegicus [9],-384 min-1·h
same,AUC0-12h ΔMA,Rattus norvegicus [10],-131 units·h
same,Mean arterial blood pressure,Rattus norvegicus [11],32 mmHg
same,Tmax,[12],30 min
same,AUC0-12h ΔHR,Rattus norvegicus [13],-341 min-1·h
same,clearance,[14],6.67 mL/min/kg
same,AUC0-12h ΔMA,Rattus norvegicus [15],-131 units·h
same,AUC0-12h ΔHR,Rattus norvegicus [16],-413 min-1·h
same,AUC0-12h ΔMA,Rattus norvegicus [17],-97 units·h
same,half-life,[18],60 min
same,IC50,[19],160 nM
same,AUC,[20],3300 ng·h/mL
same,AUC0-12h ΔMA,Rattus norvegicus [21],-93 units·h
same,Vd,[22],0.1 L/kg
same,Mean arterial blood pressure,Rattus norvegicus [23],7 mmHg
same,AUC0-12h ΔHR,Rattus norvegicus [24],-356 min-1·h
same,Tmax,[25],30 min
same,half-life,[26],102 min
same,Kb,Oryctolagus cuniculus,1000 nM
same,Mean arterial blood pressure,Rattus norvegicus [27],11 mmHg
same,Vd,[28],0.5 L/kg
same,AUC,[29],4260 ng·h/mL
same,Cmax,[30],1010 ng/mL
same,AUC,Rattus norvegicus [31],1630 ng·h/mL
same,half-life,[32],96 min
same,AUC0-12h ΔMA,Rattus norvegicus [33],-102 units·h
same,clearance,[34],1.67 mL/min/kg
same,AUC0-12h ΔMA,Rattus norvegicus [35],-99 units·h
same,Cmax,[36],3830 ng/mL
same,AUC,Rattus norvegicus [37],2500 ng·h/mL
same,AUC0-12h ΔHR,Rattus norvegicus [38],-260 min-1·h
same,AUC0-12h ΔHR,Rattus norvegicus [39],-344 min-1·h
same,Kb,Rattus norvegicus [40],0.316 nM
same,Vd,[41],0.2 L/kg
